Measured values: ChEMBL document CHEMBL1143709, “Human and rat monoamine oxidase-A are differentially inhibited by (S)-4-alkylthioamphetamine derivatives: insights from molecular modeling studies” (Bioorg Med Chem, 2007)

The molecules below were run against T1, Amine oxidase [flavin-containing] A (Rattus norvegicus, UniProt P21396) (assay: Inhibition of rat brain MAOA).
T1 sequence (P21396 whole entry): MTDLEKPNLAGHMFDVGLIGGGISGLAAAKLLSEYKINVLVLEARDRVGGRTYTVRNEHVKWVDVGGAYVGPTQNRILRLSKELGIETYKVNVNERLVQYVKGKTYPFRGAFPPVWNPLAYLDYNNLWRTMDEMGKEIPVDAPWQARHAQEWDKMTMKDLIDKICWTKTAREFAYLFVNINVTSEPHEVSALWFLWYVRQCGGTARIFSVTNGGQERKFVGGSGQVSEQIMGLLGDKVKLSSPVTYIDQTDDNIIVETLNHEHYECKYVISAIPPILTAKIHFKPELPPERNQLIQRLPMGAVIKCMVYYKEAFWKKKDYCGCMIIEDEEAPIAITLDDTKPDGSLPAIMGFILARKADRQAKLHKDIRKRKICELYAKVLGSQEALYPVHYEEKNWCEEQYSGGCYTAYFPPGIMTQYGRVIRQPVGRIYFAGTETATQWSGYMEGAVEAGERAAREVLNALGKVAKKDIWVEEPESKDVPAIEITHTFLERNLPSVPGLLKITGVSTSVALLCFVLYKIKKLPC
In short: (§1)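 Enzyme was a crude brain mitochondrial suspension from male Sprague–Dawley rats (180–220 g). Substrates were 5-HT 100 μM for MAO-A and DMAPEA 5 μM for MAO-B. Substrates and metabolites were measured by C18 reverse-phase HPLC with electrochemical detection. IC50 was taken from % inhibition versus -log concentration, at least two experiments in triplicate, mean ± SD. Ki came from Cheng-Prusoff.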
Work on `CCCSc1ccc(C[C@H](C)N)cc1` yielded a Ki of 0.115 µM.
`CCSc1ccc(C[C@H](C)N)cc1` showed a Ki of 0.054 µM.
`CCCCSc1ccc(C[C@H](C)N)cc1` was tested, and the Ki was 0.392 µM.
Work on `CSc1ccc(C[C@H](C)N)cc1` yielded a Ki of 0.245 µM.

The molecules below were run against T2, Amine oxidase [flavin-containing] A (Homo sapiens, UniProt P21397) (assay: Inhibition of human recombinant MAOA expressed in Pichia pastoris).
T2 sequence (P21397 whole entry): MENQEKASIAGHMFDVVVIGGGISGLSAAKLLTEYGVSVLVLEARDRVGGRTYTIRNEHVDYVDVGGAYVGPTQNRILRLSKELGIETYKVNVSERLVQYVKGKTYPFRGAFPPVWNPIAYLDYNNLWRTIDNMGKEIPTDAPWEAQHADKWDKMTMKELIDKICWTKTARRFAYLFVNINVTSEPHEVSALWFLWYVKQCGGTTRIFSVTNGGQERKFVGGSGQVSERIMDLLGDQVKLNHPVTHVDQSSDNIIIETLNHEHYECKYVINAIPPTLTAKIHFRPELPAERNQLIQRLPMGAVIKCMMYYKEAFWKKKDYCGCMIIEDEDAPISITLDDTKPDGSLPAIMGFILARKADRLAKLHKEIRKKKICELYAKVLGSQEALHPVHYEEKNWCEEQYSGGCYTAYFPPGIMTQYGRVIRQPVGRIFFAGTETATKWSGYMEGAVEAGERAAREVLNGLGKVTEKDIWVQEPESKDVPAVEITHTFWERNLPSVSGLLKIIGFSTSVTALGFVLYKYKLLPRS
In short: (§2)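 Purified recombinant enzyme desalted on Sephadex G-25 into 50 mM potassium phosphate pH 7.5 with 0.8% β-octyl-glucoside. Activity was read spectrophotometrically with and without inhibitor in 50 mM HEPES pH 7.5 with 0.5% reduced Triton X-100 at 25°C. Substrates were kynuramine for MAO-A and benzylamine for MAO-B.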
For `CCCSc1ccc(C[C@H](C)N)cc1`, the Ki was 0.03 µM.
For `CCSc1ccc(C[C@H](C)N)cc1`, the Ki was 0.075 µM.
Work on `CCCCSc1ccc(C[C@H](C)N)cc1` yielded a Ki of 0.022 µM.
`CSc1ccc(C[C@H](C)N)cc1` was tested, and the Ki was 0.133 µM.

These molecules were tested against T3, Amine oxidase [flavin-containing] B (Homo sapiens, UniProt P27338) (assay: Inhibition of human recombinant MAOB expressed in Pichia pastoris).
T3 sequence (P27338 whole entry): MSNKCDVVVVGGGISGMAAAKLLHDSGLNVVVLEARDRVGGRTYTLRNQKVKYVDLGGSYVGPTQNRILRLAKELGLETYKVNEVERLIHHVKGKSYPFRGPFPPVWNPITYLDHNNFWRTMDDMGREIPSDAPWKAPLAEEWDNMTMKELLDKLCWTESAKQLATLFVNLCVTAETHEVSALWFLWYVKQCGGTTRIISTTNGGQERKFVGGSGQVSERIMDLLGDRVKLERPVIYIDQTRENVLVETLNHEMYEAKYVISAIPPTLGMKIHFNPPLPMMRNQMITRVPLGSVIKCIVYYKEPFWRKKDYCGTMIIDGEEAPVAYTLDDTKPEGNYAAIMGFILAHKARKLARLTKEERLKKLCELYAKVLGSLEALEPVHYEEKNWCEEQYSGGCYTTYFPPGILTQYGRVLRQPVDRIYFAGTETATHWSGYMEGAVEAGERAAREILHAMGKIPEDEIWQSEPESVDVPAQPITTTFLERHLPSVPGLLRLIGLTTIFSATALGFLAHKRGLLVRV
In short: as §2
For `CCCSc1ccc(C[C@H](C)N)cc1`, the Ki was 14 µM.
`CCSc1ccc(C[C@H](C)N)cc1` was tested, and the Ki was > 100 µM.
For `CCCCSc1ccc(C[C@H](C)N)cc1`, the Ki was 4.58 µM.

Each molecule was assayed against T4, Amine oxidase [flavin-containing] B (Rattus norvegicus, UniProt P19643) (assay: Inhibition of rat brain MAOB).
T4 sequence (P19643 whole entry): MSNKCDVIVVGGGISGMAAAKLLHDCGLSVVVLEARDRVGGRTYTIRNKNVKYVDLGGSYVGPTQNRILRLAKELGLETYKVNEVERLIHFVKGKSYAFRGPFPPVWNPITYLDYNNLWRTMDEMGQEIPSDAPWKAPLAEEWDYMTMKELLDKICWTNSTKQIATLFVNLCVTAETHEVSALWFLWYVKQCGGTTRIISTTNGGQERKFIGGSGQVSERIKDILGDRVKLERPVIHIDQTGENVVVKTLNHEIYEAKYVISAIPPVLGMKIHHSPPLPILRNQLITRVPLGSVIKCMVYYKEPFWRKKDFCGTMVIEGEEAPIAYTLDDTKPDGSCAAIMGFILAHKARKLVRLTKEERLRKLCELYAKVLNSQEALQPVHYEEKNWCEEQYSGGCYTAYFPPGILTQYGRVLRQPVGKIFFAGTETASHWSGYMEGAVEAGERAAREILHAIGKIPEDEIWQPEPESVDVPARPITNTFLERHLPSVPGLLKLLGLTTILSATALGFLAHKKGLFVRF
In short: as §1
`CCCSc1ccc(C[C@H](C)N)cc1` gave a Ki of 15000 µM.
For `CCSc1ccc(C[C@H](C)N)cc1`, the Ki was > 100 µM.
For `CCCCSc1ccc(C[C@H](C)N)cc1`, the Ki was 8.92 µM.
With `CSc1ccc(C[C@H](C)N)cc1` the Ki was > 100 µM.
